Data set [1] can be described thus: Photocytotoxicity against human NCTC 2544 cells irradiated with 1.25 J cm^-2 ultraviolet radiation after 72 hrs by MTT assay. In kind it is cell-based. In short, it runs like this: (§1)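 Culture media, each with penicillin G, streptomycin and 10% FBS: HL-60 in RPMI-1640, NCTC 2544 in DMEM, LoVo in Ham's F12. Seeding was 8 × 10³ HL-60 or 5 × 10³ NCTC 2544/LoVo cells per well, 18 h at 37 °C. Drug in DMSO diluted with HBSS pH 7.2 was added for 30 min at 37 °C, then UVA applied (dose measured at 365 nm). Medium was replaced, 72 h incubation, MTT read-out. GI50 is the concentration giving 50% growth inhibition.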
(In general: Tetrazolium assays rely on reduction of a dye to a coloured formazan, in cell work by metabolically active cells.)

The test system of data set [2] is HL-60. Nature of the data set: Photocytotoxicity against human HL60 cells irradiated with 1.25 J cm^-2 ultraviolet radiation after 72 hrs by MTT assay. The following applies: HL-60, light or radiation study. In kind it is functional. In a few lines:
as §1

Data set [3] deals with LoVo. As to the kind of experiment: Photocytotoxicity against human LoVo cells irradiated with 1.25 J cm^-2 ultraviolet radiation after 72 hrs by MTT assay. In kind it is functional. The note with it: light or radiation study. In a few lines:
as §1

Data set [4] deals with LoVo. Nature of the data set: Photocytotoxicity against human LoVo cells irradiated with 2.5 J cm^-2 ultraviolet radiation after 72 hrs by MTT assay. In kind it is functional. The note with it: light or radiation study. In a few lines:
as §1

For data set [5], the system named is HL-60. Nature of the data set: Photocytotoxicity against human HL60 cells irradiated with 2.5 J cm^-2 ultraviolet radiation after 72 hrs by MTT assay. In kind it is functional. The following applies: HL-60, light or radiation study. In short, it runs like this: as §1
Data set [6] can be described thus: Photocytotoxicity against human NCTC 2544 cells irradiated with 2.5 J cm^-2 ultraviolet radiation after 72 hrs by MTT assay. In kind it is cell-based. In a few lines:
as §1

Turning to `Cc1cc(F)ccc1C1=Nc2c(Br)cccc2SC(C(=O)O)C1` (stereo not given), the GI50 at 72 h in data set [1] and in data set [6] was > 20 µM throughout. Moreover, the GI50 with HL-60 [2] is 2.5 µM; in the data set on LoVo [3] it was > 20 µM; in the data set with LoVo [4] it was 13.2 µM; in the data set on HL-60 [5] it was 0.9 µM.
Consider `Cc1cc(F)ccc1C1=Nc2c(Cl)cccc2SC(C(=O)O)C1` (stereo not given), for which the GI50 at 72 h is > 20 µM in data set [1] and 6.9 µM in data set [6]. The GI50 was > 10 µM with HL-60 [2], 16.8 µM in the data set with LoVo [3], 9.8 µM in the data set with LoVo [4] and 6.9 µM in the data set with HL-60 [5].
Turning to `Cc1cc(F)ccc1C1=Nc2ccc(Cl)cc2SC(C(=O)O)C1` (stereo not given), the GI50 in the data set with HL-60 [2] is > 10 µM; in the data set with HL-60 [5], 6.8 µM.
The corresponding values for `COc1ccc2c(c1)SC(C(=O)O)CC(c1ccc(F)cc1C)=N2` (stereo not given) are > 10 µM and 10 µM.
Take `Cc1cc(F)ccc1C1=Nc2c(F)cccc2SC(C(=O)O)C1` (stereo not given): the GI50 at 72 h in data set [1] amounted to 7 µM; in data set [6] it was 2.6 µM. The GI50 was 6.6 µM with HL-60 [2], 3.8 µM in the data set with LoVo [3], 1.94 µM with LoVo [4] and 0.8 µM in the data set with HL-60 [5].
For `Cc1ccc2c(c1)SC(C(=O)O)CC(c1ccc(F)cc1C)=N2` (stereo not given), the values for the GI50 in the data set on HL-60 [2] and in the data set with HL-60 [5] were > 10 µM and 10 µM, respectively.
`COc1cccc2c1C(=O)c1c(O)c3c(c(O)c1C2=O)C[C@@](O)(C(=O)CO)C[C@@H]3O[C@H]1C[C@H](N)[C@H](O)[C@H](C)O1` [DOXORUBICIN]: the values for the GI50 at 72 h in data set [1] and in data set [6] were 3.04 µM and 1.32 µM, respectively. Further, the GI50 with HL-60 [2] amounted to 2.36 µM; with LoVo [3] it was 8.54 µM; with LoVo [4] it was 5.48 µM; in the data set on HL-60 [5] it was 1.45 µM.

What is called GI50 is the concentration at which growth is held to half of that of the control.
